Series [1] has as its target T1, LgtC (Neisseria meningitidis, UniProt Q93EK7).
T1 sequence (Q93EK7 whole entry): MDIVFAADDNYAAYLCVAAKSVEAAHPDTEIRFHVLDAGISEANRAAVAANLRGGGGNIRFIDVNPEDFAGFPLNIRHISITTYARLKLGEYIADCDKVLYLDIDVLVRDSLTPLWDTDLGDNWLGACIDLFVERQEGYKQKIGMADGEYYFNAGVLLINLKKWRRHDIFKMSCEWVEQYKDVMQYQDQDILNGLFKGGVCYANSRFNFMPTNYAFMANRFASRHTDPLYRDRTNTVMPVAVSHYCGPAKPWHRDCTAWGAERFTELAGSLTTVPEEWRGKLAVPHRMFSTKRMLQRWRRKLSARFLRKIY
Briefly: Inhibition of recombinant Neisseria meningitidis glycosyltransferase LgtC using UDP-Gal/lactose as substrate preincubated for 30 mins with UDP-Gal followed by lactose addition measured after 20 mins in presence of MnCl2 and calf intestinal phosphatase by malachite green dye based enzyme-coupled colorimetric assay relative to control. In a few lines: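 IC50 set-up using DTT-activated recombinant N. meningitidis LgtC at 20-50% donor turnover. Enzyme was pre-incubated 30 min at 30 °C with inhibitor (0.1-100 or 0.1-50 µM, 10% DMSO), UDP-Gal 28 µM, MnCl2 5 mM, CIP 10 U/mL, CEL 1 mg/mL and Triton 0.01% in 13 mM HEPES pH 7.0. Lactose 2 mM was added for 20 min at 30 °C, then read by Malachite Green phosphate detection at 620 nm.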

Series [2] addresses T1, LgtC. Briefly: Inhibition of recombinant Neisseria meningitidis glycosyltransferase LgtC using UDP-Gal/lactose as substrate preincubated for 20 mins with UDP-Gal followed by lactose addition measured after 20 mins in presence of MnCl2 by malachite green dye based colorimetric assay. Summed up:
(§1)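 Dose-response with DTT-activated recombinant N. meningitidis LgtC at 20-50% donor turnover. Pre-incubation was 20 min at 30 °C with inhibitor (0.1-50 up to 0.1-250 µM, 10% DMSO), UDP-Gal 28 µM, MnCl2 5 mM, CIP 10 U/mL, CEL 1 mg/mL and Triton 0.01% in 13 mM HEPES pH 7.0. Lactose 2 mM was then added for 20 min at 30 °C. Malachite Green A620 read-out; triplicate, mean ± SD.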

Series [3] has as its target T1, LgtC. Briefly: (§2) Inhibition of recombinant Neisseria meningitidis glycosyltransferase LgtC using UDP-Gal/lactose as substrate preincubated for 20 mins with UDP-Gal followed by lactose addition measured after 20 mins in presence of MnCl2. In a few lines: as §1
Series [4] addresses T2, LgtC (Neisseria meningitidis) (UniProt Q93EK7).
T2 sequence (whole entry): T1 sequence (Q93EK7 whole entry)
The series is described as §2. In a few lines:
as §1

Series [5] has as its target T2, LgtC (Neisseria meningitidis). Briefly: Inhibition of recombinant Neisseria meningitidis glycosyltransferase LgtC assessed as ratio of Kinact/Ki using UDP-Gal/lactose as substrate preincubated for 20 mins with UDP-Gal followed by lactose addition measured after 20 mins in presence of MnCl2. In a few lines:
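Kinetic parameters from LgtC activity at ranges of inhibitor (0-50 up to 0-250 µM) after 0, 5, 10 and 20 min pre-incubation. Activity, as % of DMSO control, was plotted against pre-incubation time and fitted exponentially to give Kobs. Kobs was then fitted against [I] with the hyperbolic equation to obtain kinact and Ki. Triplicate.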

The target is the same in series [6]. Briefly: Inhibition of recombinant Neisseria meningitidis glycosyltransferase LgtC using UDP-Gal/lactose as substrate at 50 uM preincubated for 30 mins with UDP-Gal followed by lactose addition measured after 20 mins in presence of MnCl2 and calf intestinal phosphatase by malachite green dye based enzyme-coupled colorimetric assay relative to control. Summed up:
(§3)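 Recombinant N. meningitidis LgtC, activated with 10 mM DTT (1:1, 30 min, 30 °C) and set to 20-50% UDP-Gal turnover. It was pre-incubated 30 min at 30 °C with 25 or 50 µM inhibitor in 13 mM HEPES pH 7.0 containing UDP-Gal 28 µM, MnCl2 5 mM, CIP 10 U/mL, CEL 1 mg/mL, Triton 0.01% and 10% DMSO. Lactose 2 mM was then added for 20 min at 30 °C. Malachite Green read at A620; activity taken against a DMSO control.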

Series [7] has the same target. Briefly: Inhibition of recombinant Neisseria meningitidis glycosyltransferase LgtC using UDP-Gal/lactose as substrate at 25 uM preincubated for 30 mins with UDP-Gal followed by lactose addition measured after 20 mins in presence of MnCl2 and calf intestinal phosphatase by malachite green dye based enzyme-coupled colorimetric assay relative to control. Summed up: as §3

Series [8] has as its system Haemophilus influenzae. Briefly: Growth inhibition of Haemophilus influenzae R2866 up to 100 uM incubated for 1 hr followed by drug removal and re-plating of colonies for 24 hrs by bacterial viable count method. Type of series: organism-based. Particulars: in vivo. Summed up:
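H. influenzae R2866 was grown overnight in supplemented BHI at 37 °C, 180 rpm, then diluted to OD590 0.7. Cells were exposed 1 h at 37 °C to compound (0-200 µM; final DMSO 10%) or DMSO. They were centrifuged, washed twice with sBHI, serially diluted and plated on chocolate agar (24 h, 37 °C, 5% CO2) for viable counts. Triplicate, mean; unpaired t-test.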

In series [9] the test system is Haemophilus influenzae. Briefly: Toxicity against Haemophilus influenzae R2866. Type of series: organism-based. Conditions: in vivo.
For series [10], the system named is Haemophilus influenzae. Briefly: Potentiation of human serum-induced killing of Haemophilus influenzae R2866 at 100 uM in presence of 30% v/v human serum pre-incubated for 1 hr followed by drug removal and re-plating of colonies for 24 hrs by bacterial viable count method. Type of series: functional, organism-based. In a few lines: (§4)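 Overnight R2866 sBHI culture, diluted to OD590 0.7, was exposed 1 h at 37 °C to 30% v/v normal human serum plus inhibitor (50 or 100 µM); the control received 30% serum alone. Serum and compound were removed by centrifugation and two sBHI washes. Cells were serially diluted and plated on chocolate agar (24 h, 37 °C, 5% CO2) for viable counts. Triplicate, mean.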

Series [11] deals with Haemophilus influenzae. Briefly: Potentiation of human serum-induced killing of Haemophilus influenzae R2866 at 50 uM in presence of 30% v/v human serum pre-incubated for 1 hr followed by drug removal and re-plating of colonies for 24 hrs by bacterial viable count method. The series is classed as functional, organism-based. In a few lines: as §4

Calls of active or inactive are those of the source. No cut-off for these calls is given here.

The term IC50 denotes the concentration at which inhibition is half-maximal. As a reminder, the Ki is the equilibrium dissociation constant of an inhibitor or competing ligand from its target. In general, inhibition refers to how much of the control response was suppressed.

With `CCOC(=O)c1ccccc1/C=C1\C(=O)N(c2ccccc2)N=C1C(F)(F)F`, the half-inhibitory concentration (IC50) in [1] is greater than 100 µM.
As to `O=C1/C(=C\c2ccc(O)cc2)C(C(F)(F)F)=NN1c1ccccc1`, the IC50 in series [2] was found to be 5.8 µM. The inhibition constant (Ki) in [3] is 6.8 µM. The Kinact in [4] worked out at 0.0025 s⁻¹. Besides, the Ratio in [5] is 370 M⁻¹ s⁻¹.
For `COc1ccc(/C=C2\C(=O)N(c3ccc(C(=O)O)cc3)N=C2C(F)(F)F)cc1Br`, in series [1], the half-inhibitory concentration (IC50) came to 2.9 µM.
On the same count and under the same terms, then `COc1ccc(/C=C2\C(=O)N(c3cccc(C(=O)NCCO)c3)N=C2C(F)(F)F)cc1Br`, with 4.3 µM.
In the case of `O=C1/C(=C\c2ccc(Cl)cc2)C(C(F)(F)F)=NN1c1ccccc1`, the results for the IC50 in series [2] and in series [1] were 80 µM and 25 µM, respectively. Besides, the Ki in series [3] stood at 49 µM. The Kinact in [4] was 0.0009 s⁻¹. The Ratio in series [5] came out at 18 M⁻¹ s⁻¹.
As to `COc1ccc(/C=C2\C(=O)N(c3ccccc3)N=C2C)cc1Br`, the inhibition in series [6] turned out to be 43%; in series [7], 33%. For the same compound, in [1], the IC50 was greater than 50 µM.
`CC1=NN(c2ccccc2)C(=O)/C1=C\c1ccccc1C(F)(F)F`: the “growth inhibition (GI)” value was “Non-Toxic” in series [8] and “Toxic” in [9]. In addition, the outcome in series [10] was inactive.
Turning to `COc1ccc(/C=C2\C(=O)N(Cc3ccccc3)N=C2C(F)(F)F)cc1Br`, the half-inhibitory concentration (IC50) in series [1] was 12 µM.
As for `O=C1/C(=C\c2cccc(Cl)c2)C(C(F)(F)F)=NN1c1ccccc1`, in [2], the concentration for half-maximal inhibition (IC50) was determined as 64 µM. In addition, the inhibition constant Ki in series [3] came to 88 µM. In addition, the Kinact in series [4] came to 0.0016 s⁻¹. The Ratio in [5] came out at 18 M⁻¹ s⁻¹.
`O=C1/C(=C\c2ccc(OCc3ccccc3)cc2)C(C(F)(F)F)=NN1c1ccccc1`: in [2], the concentration for half-maximal inhibition (IC50) was determined as 3.3 µM. In addition, the Ki in series [3] is 4.7 µM. Besides, the Kinact in series [4] is 0.0011 s⁻¹. Also, the Ratio in series [5] was 238 M⁻¹ s⁻¹.
In the case of `O=C1/C(=C\c2cccc(OCc3ccccc3)c2)C(C(F)(F)F)=NN1c1ccccc1`, the entries for the “growth inhibition (GI)” value in [8] and in series [9] were “Non-Toxic” and “Toxic”, respectively. Further, the IC50 in [2] was 38 µM; in [1] it was 18 µM. Further, the Ki in [3] came to 50 µM. Moreover, the Kinact in series [4] is 0.0018 s⁻¹. Further, the Ratio in series [5] came to 36 M⁻¹ s⁻¹. Besides, the outcome in [10] was inactive.
In the case of `COc1ccc(/C=C2\C(=O)N(c3ccccc3)N=C2C(F)(F)F)cc1`, in [2], the IC50 worked out at 8.9 µM. The inhibition constant Ki in [3] is 19 µM. The Kinact in series [4] is 0.0015 s⁻¹. In addition, in series [5], the Ratio was determined as 80 M⁻¹ s⁻¹.
`COc1ccc(/C=C2\C(=O)N(c3cccc(C(=O)O)c3)N=C2C(F)(F)F)cc1Br`: in series [1], the half-inhibitory concentration (IC50) was 3 µM.
Consider `O=C1/C(=C\c2ccccc2)C(C(F)(F)F)=NN1c1ccccc1`, for which the figures for the IC50 in series [2] and in series [1] were 63 µM and 28 µM, respectively. Besides, in series [3], the Ki amounted to 153 µM. The Kinact in [4] stood at 0.002 s⁻¹. In series [5], the Ratio came to 13 M⁻¹ s⁻¹.
`COc1ccc(/C=C2\C(=O)N(c3ccccc3)N=C2C(=O)O)cc1Br`: the inhibition turned out to be 58% in [6] and 35% in series [7].
For `CCOC(=O)C1=NN(c2ccccc2)C(=O)/C1=C\c1ccc(OC)c(Br)c1`, the inhibition in series [6] turned out to be 66%; in [7] it was 61%.
The corresponding values for `COc1ccc(/C=C2\C(=O)N(c3ccccc3)N=C2C(N)=O)cc1Br` are 39% and 31%.
With `COc1ccc(/C=C2\C(=O)N(c3ccccc3)N=C2C(F)(F)F)cc1Br`, the inhibition is 84% in series [6] and 80% in series [7]. For the same compound, the “growth inhibition (GI)” value in [8] is given as “Non-Toxic”. For the same compound, the result in series [11] was inactive. In addition, the half-inhibitory concentration (IC50) stood at 6.4 µM in [2] and 3.1 µM in series [1]. The Ki in [3] came out at 7.1 µM. Moreover, the Kinact in series [4] amounted to 0.0012 s⁻¹. The Ratio in [5] turned out to be 163 M⁻¹ s⁻¹.
`CCOC(=O)CC1=NN(c2ccccc2)C(=O)/C1=C\c1ccc(OC)c(Br)c1`: the inhibition in [6] stood at 67%; in series [7] it was 32%.

The record behind these values is ChEMBL document CHEMBL4219186, “Structure-activity relationships in a new class of non-substrate-like covalent inhibitors of the bacterial glycosyltransferase LgtC” (Bioorg Med Chem, 2018).
